Experimental findings from ChEMBL document CHEMBL4130443, “Targeting breast cancer stem cells by novel HDAC3-selective inhibitors” (Eur J Med Chem, 2017) are described below.

Structures are written as SMILES. Active and inactive are the calls of the source. The rule behind the calls is not given here.

As a reminder, the inhibition is the percentage by which the read-out fell short of the control. One may read the IC50 as the concentration that gives 50% inhibition.

The target in data set [1] is T1, Histone deacetylase 1 (Homo sapiens, UniProt Q13547). The data set is described as follows: Inhibition of human HDAC1 at 1 uM using p53 (379 to 382 residues) derived fluorogenic peptide RHKKAc. The method, boiled down: (§1)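 Isoform profiling run by a commercial vendor with compounds at 1 µM. Values are percent inhibition, each the average of two determinations.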

Data set [2] deals with T2, Histone deacetylase 2 (Homo sapiens, UniProt Q92769). The data set is described as follows: Inhibition of human HDAC2 at 1 uM using p53 (379 to 382 residues) derived fluorogenic peptide RHKKAc. The method, boiled down: as §1
The target of data set [3] is Histone deacetylase 3/Nuclear receptor corepressor 2 (HDAC3/NCoR2) (Homo sapiens) (UniProt O15379+Q9Y618). Nature of the data set: Inhibition of human HDAC3/NCOR2 at 1 uM using p53 (379 to 382 residues) derived fluorogenic peptide RHKKAc. The class given is protein-complex assay. The method, boiled down: as §1
For data set [4], the target named is Histone deacetylase 4 (Homo sapiens) (UniProt P56524). Nature of the data set: Inhibition of human HDAC4 at 1 uM using Boc-Lys(trifluoroacetyl)-AMC substrate. The method, boiled down:
as §1

In data set [5] the target is Histone deacetylase 5 (Homo sapiens) (UniProt Q9UQL6). Nature of the data set: Inhibition of human HDAC5 at 1 uM using Boc-Lys(trifluoroacetyl)-AMC substrate. The method, boiled down:
as §1

Data set [6] concerns the target T3, Protein deacetylase HDAC6 (Homo sapiens) (UniProt Q9UBN7).
T3 sequence (whole entry): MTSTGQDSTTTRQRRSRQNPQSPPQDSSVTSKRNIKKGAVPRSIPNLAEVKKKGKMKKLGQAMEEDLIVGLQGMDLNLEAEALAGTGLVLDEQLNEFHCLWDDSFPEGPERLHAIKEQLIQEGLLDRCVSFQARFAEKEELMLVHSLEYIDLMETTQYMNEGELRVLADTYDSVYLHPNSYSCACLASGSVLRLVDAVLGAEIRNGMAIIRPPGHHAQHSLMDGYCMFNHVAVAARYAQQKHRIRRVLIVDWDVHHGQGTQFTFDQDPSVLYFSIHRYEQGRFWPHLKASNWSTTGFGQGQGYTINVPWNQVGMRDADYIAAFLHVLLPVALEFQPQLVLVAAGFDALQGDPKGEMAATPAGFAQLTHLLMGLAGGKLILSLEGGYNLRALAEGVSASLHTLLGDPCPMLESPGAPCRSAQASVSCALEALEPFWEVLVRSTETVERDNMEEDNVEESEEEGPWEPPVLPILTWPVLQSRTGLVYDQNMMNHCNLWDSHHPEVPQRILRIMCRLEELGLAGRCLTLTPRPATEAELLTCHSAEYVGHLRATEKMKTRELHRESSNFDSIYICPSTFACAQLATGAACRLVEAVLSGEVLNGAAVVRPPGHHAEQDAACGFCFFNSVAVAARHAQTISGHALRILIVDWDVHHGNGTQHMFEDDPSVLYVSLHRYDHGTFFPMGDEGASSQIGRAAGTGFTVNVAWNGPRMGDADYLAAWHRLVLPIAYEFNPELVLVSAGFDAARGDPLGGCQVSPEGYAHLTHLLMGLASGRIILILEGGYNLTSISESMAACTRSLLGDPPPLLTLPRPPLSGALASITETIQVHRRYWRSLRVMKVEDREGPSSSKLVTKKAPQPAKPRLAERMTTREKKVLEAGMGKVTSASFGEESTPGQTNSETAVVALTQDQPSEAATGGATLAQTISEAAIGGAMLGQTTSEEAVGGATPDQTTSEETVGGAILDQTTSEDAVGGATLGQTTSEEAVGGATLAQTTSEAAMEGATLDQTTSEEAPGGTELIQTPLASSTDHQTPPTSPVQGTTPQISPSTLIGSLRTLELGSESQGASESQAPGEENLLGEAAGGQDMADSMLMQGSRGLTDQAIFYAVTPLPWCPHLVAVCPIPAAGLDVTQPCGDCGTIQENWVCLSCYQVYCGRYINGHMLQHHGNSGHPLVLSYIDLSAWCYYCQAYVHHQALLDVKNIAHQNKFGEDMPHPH
Nature of the data set: Inhibition of human HDAC6 at 1 uM using p53 (379 to 382 residues) derived fluorogenic peptide RHKKAc. Summed up: as §1

The target in data set [7] is T4, Histone deacetylase 8 (Homo sapiens) (UniProt Q9BY41).
T4 sequence (whole entry): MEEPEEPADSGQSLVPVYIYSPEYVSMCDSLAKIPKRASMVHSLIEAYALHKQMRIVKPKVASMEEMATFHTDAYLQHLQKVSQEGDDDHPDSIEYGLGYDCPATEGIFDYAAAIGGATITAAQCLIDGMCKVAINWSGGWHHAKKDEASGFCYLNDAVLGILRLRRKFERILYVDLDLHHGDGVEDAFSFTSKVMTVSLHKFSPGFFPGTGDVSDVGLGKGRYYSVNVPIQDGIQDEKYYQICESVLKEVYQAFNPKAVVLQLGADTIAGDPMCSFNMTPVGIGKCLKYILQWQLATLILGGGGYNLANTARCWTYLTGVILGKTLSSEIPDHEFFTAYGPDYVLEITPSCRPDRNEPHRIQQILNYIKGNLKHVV
The data set is described as follows: Inhibition of human HDAC8 at 1 uM using p53 (379 to 382 residues) derived fluorogenic peptide RHKAcKAc. Summed up: as §1

In data set [8] the target is T5, Histone deacetylase (Homo sapiens) (UniProt Q13547+O15379+Q9UBN7+Q92769+Q9UQL6+Q8WUI4+Q9BY41+Q96DB2+P56524+Q9UKV0+Q969S8). Nature of the data set: Inhibition of HDAC in human MDA-MB-231 cells assessed as increase in histone H3 acetylation at 0.1 to 2.5uM incubated for 48 hrs by Western blot method. In kind it is cell-based. Summed up:
(§2)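 Cells treated 48 h at the indicated concentrations, with a reference HDAC inhibitor at 0.25 µM as positive control on each blot. Lysed in 1% SDS, 10 mM EDTA, 50 mM Tris-HCl pH 8.1 with protease/phosphatase inhibitors, then sonicated. Equal protein by SDS-PAGE on nitrocellulose. Primary antibodies 1:1000 overnight at 4°C, HRP secondary, ECL. Blots for pan-H3 and H3K9 acetylation, tubulin acetylation and Notch1.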
In general terms: Immunoblotting shows a protein as a band on a membrane.

Data set [9] has as its target T5, Histone deacetylase (Homo sapiens). Nature of the data set: Inhibition of HDAC in human MDA-MB-231 cells assessed as increase in histone H3K9 acetylation at 0.1 to 2.5uM incubated for 48 hrs by Western blot method. In kind it is cell-based. The method, boiled down: as §2
In data set [10] the target is T3, Protein deacetylase HDAC6 (Homo sapiens). Nature of the data set: Inhibition of HDAC6 in human MDA-MB-231 cells assessed as increase in histone H3K9 acetylation at 0.1 to 2.5uM incubated for 48 hrs by Western blot method. Conditions: in the assay text read “tubulin acetylation” for “histone H3K9 acetylation”. The class given is cell-based. The method, boiled down:
as §2

The target of data set [11] is T4, Histone deacetylase 8 (Homo sapiens). Nature of the data set: Inhibition of HDAC8 in human MDA-MB-231 cells assessed as reduction in Notch1 expression at 2.5uM incubated for 48 hrs by Western blot method. In kind it is cell-based. Summed up:
as §2

Data set [12] deals with T3, Protein deacetylase HDAC6 (Homo sapiens). Nature of the data set: Inhibition of HDAC6 in human MDA-MB-231 cells assessed as increase in histone H3K9 acetylation at 0.25 uM incubated for 48 hrs by Western blot method. In kind it is cell-based. To be noted: in the assay text read “tubulin acetylation” for “histone H3K9 acetylation”. Summed up:
as §2

The target in data set [13] is T4, Histone deacetylase 8 (Homo sapiens). Nature of the data set: Inhibition of HDAC8 in human MDA-MB-231 cells assessed as reduction in Notch1 expression at 0.25 uM incubated for 48 hrs by Western blot method. In kind it is cell-based. Summed up: as §2
Data set [14] has as its target T1, Histone deacetylase 1. The data set is described as follows: Inhibition of human HDAC1 using p53 (379 to 382 residues) derived fluorogenic peptide RHKKAc.
The target in data set [15] is T2, Histone deacetylase 2. The data set is described as follows: Inhibition of human HDAC2 using p53 (379 to 382 residues) derived fluorogenic peptide RHKKAc.
Data set [16] addresses Histone deacetylase 3/Nuclear receptor corepressor 2 (HDAC3/NCoR2) (Homo sapiens, UniProt O15379). Nature of the data set: Inhibition of human HDAC3/NCOR2 using p53 (379 to 382 residues) derived fluorogenic peptide RHKKAc. The class given is protein-complex assay.
Data set [17] relates to MDA-MB-231. Nature of the data set: Cytotoxicity in human MDA-MB-231 cells assessed as reduction in cell viability incubated for 24 to 72 hrs by MTT assay. In kind it is functional, cell-based. The method, boiled down:
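MDA-MB-231 seeded 5,000 cells/well with 10% FBS, left overnight, then exposed to agents in 5% FBS for 24, 48 and 72 h. MTT added for 1 h, dye dissolved in DMSO, absorbance at 560 nm. Viability given as percent of the matching vehicle-treated control. N = 6.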
(Tetrazolium assays rely on reduction of a dye to a coloured formazan, in cell work by metabolically active cells.)

The test system of data set [18] is MDA-MB-231. Nature of the data set: Growth inhibition of human MDA-MB-231 cells incubated for 48 to 72 hrs by crystal violet staining based assay. In kind it is functional, cell-based. The method, boiled down: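 Cells plated at 5000/well and left overnight, then treated in 5% FBS for 24, 48 and 72 h. Washed with PBS, stained 20 min with 0.5% crystal violet in 20% methanol, stain solubilized in 2% SDS, absorbance read at 550. Growth inhibition calculated as (1-Nt/Nc) x 100 against vehicle wells. N = 6.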

The subject of data set [19] is MDA-MB-231. The data set is described as follows: Inhibition of colony formation of human MDA-MB-231 cells incubated for 48 hrs by crystal violet staining based assay. To be noted: MDA-MB-231, 48 h.
Data set [20] concerns MDA-MB-231. Nature of the data set: Inhibition of mammosphere formation of human MDA-MB-231 cells incubated for 7 days. To be noted: MDA-MB-231, 168 h.
The target in data set [21] is Histone deacetylase 3 (Homo sapiens) (UniProt O15379). Nature of the data set: Inhibition of HDAC3 in human MDA-MB-231 cells assessed as reduction in Akt phosphorylation at 0.5 to 5 uM by immunoblotting. In kind it is cell-based. Summed up: (§3)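 Monolayer cells treated in 5% FBS at graded concentrations. Lysed in SDS/EDTA/Tris pH 8.1 buffer, equal protein immunoblotted with primary antibodies 1:1000 overnight at 4°C. Detected by ECL for phospho-Akt, β-catenin and histone H3 pan/H3K9 acetylation.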

For data set [22] the target is unchanged. The data set is described as follows: Inhibition of HDAC3 in human MDA-MB-231 cells assessed as reduction in beta-catenin expression at 0.5 to 5 uM by immunoblotting. In kind it is cell-based. Summed up: as §3
Data set [23] has the same target. The data set is described as follows: Inhibition of HDAC3 in human MDA-MB-231 cells assessed as increase in histone H3 acetylation at 0.5 to 5 uM by immunoblotting. In kind it is cell-based. Summed up:
as §3

Data set [24] relates to MDA-MB-231. The data set is described as follows: Effect on beta-catenin mRNA expression in human MDA-MB-231 cells at 0.5 to 5 uM by RT-PCR method. In kind it is cell-based. To be noted: mda-mb-231, 5 µM. Summed up: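 Monolayer cells treated at graded concentrations. Total RNA isolated with TRIzol. β-catenin mRNA assessed by RT-PCR with β-actin as reference.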

T1 sequence (Q13547 whole entry, the tested form may be a part, canonical isoform): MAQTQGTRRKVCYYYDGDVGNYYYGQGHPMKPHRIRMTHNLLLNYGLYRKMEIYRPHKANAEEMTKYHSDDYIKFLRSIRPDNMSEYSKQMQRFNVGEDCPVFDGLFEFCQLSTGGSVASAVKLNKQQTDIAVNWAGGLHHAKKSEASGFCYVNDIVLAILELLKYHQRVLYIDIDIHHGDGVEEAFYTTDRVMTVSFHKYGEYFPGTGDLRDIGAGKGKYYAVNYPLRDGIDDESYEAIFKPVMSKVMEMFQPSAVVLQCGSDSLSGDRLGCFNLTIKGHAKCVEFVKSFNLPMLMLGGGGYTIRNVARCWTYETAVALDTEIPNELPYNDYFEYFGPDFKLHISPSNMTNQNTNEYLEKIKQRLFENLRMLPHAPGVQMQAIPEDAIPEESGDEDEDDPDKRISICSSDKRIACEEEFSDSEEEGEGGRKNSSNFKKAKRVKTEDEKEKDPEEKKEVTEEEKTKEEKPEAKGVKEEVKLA
Histone deacetylase 3 (Homo sapiens), sequence (O15379 whole entry): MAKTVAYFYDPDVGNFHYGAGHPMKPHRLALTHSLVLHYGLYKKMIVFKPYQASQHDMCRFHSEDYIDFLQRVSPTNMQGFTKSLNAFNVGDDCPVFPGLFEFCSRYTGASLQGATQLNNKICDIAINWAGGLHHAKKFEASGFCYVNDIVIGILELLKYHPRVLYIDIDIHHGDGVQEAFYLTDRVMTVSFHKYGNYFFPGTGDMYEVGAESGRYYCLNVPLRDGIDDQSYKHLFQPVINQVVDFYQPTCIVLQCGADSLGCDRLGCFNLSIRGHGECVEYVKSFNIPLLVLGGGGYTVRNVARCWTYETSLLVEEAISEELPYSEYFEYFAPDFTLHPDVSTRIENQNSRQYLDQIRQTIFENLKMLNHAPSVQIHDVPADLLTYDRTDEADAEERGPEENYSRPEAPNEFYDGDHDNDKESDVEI
T2 sequence (Q92769 whole entry, the tested form may be a part): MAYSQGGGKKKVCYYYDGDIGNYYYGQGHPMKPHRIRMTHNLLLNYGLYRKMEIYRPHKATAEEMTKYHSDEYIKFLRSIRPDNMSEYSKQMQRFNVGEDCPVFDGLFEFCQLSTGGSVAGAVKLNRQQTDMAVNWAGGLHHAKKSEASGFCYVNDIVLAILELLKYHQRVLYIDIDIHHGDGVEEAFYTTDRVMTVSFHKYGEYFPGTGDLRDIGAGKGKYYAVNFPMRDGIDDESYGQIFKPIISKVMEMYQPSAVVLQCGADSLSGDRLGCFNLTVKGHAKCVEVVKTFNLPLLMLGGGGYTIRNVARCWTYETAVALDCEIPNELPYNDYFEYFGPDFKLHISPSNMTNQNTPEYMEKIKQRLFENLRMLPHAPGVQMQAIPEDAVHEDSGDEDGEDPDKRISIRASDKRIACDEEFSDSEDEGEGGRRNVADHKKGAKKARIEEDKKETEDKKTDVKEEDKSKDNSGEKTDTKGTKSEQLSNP
Histone deacetylase 5 (Homo sapiens), sequence (Q9UQL6 whole entry): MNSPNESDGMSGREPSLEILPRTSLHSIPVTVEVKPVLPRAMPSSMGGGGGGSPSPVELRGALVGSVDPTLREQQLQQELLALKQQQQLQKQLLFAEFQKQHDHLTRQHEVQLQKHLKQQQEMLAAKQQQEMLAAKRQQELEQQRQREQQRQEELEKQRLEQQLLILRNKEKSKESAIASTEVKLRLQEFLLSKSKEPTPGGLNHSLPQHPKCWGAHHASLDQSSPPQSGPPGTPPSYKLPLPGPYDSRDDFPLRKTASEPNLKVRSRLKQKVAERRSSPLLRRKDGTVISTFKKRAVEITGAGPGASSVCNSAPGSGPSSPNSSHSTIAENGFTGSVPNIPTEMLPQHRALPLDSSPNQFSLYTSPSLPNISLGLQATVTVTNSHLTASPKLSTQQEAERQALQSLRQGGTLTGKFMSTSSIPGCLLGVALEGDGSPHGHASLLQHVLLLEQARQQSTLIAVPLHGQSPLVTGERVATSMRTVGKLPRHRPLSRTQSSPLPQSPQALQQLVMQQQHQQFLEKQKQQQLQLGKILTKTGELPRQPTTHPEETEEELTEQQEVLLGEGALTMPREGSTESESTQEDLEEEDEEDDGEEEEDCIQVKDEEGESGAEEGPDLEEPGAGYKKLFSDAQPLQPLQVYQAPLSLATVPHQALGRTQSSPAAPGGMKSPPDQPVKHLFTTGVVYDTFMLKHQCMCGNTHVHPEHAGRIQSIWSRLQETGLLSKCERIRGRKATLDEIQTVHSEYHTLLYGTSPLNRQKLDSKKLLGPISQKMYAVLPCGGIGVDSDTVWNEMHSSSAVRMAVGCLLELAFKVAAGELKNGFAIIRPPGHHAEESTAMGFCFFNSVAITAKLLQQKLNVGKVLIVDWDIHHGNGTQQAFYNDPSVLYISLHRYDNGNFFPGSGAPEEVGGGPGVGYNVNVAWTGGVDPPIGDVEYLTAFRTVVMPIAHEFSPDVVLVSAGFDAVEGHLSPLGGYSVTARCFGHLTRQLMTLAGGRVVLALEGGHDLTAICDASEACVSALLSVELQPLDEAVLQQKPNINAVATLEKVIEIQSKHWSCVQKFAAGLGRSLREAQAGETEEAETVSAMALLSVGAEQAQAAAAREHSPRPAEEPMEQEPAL
Histone deacetylase 4 (Homo sapiens), sequence (P56524 whole entry): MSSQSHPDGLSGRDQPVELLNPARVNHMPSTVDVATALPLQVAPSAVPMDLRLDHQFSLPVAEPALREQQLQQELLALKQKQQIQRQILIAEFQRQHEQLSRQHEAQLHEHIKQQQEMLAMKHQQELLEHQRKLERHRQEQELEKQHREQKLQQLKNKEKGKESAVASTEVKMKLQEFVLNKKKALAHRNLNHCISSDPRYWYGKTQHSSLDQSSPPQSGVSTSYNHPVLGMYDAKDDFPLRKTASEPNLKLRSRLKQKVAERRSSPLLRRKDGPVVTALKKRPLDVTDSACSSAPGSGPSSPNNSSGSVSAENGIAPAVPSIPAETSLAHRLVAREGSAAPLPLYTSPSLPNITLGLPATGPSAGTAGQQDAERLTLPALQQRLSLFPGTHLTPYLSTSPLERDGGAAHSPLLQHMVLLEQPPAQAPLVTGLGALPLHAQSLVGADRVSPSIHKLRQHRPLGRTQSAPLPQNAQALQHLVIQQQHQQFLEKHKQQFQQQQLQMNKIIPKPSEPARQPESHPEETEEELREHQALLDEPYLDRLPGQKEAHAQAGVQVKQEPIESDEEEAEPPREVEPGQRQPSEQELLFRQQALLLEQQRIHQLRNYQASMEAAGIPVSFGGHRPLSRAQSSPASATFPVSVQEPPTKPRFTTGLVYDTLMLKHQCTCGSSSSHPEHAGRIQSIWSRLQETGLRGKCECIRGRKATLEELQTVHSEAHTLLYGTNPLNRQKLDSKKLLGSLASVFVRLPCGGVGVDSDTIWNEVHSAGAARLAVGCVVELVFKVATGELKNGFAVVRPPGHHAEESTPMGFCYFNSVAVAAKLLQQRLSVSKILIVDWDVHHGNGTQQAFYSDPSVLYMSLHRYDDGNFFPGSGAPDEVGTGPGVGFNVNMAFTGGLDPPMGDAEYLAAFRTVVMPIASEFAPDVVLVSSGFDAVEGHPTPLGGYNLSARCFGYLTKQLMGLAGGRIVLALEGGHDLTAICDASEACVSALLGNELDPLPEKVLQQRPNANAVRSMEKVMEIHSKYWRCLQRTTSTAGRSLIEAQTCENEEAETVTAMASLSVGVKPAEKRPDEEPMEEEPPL

Consider `CC(C)[C@@H](C(=O)Nc1ccc(C(=O)Nc2ccccc2N)cc1)c1ccccc1`, for which the inhibition at Histone deacetylase 1 [1] is 80%; on Histone deacetylase 2 [2], 57%; in [3] it was 76%; in data set [4], 9%; in [5], 9%; in [6] it was 16%. The same compound gave an inhibition in data set [7] of 38%. In addition, the inhibition result in data set [8], in [9] and in [11] was “Active” in each case. Besides, in [10], the inhibition result was “inactive”.
Turning to `CC(C)[C@H](C(=O)Nc1ccc(C(=O)NO)cc1)c1ccccc1`, the inhibition at Histone deacetylase 1 [1] was 95%; against Histone deacetylase 2 [2], 72%; in data set [3] it was 93%; in [4], 21%; in data set [5] it was 0%; in [6], 100%. This compound yielded an inhibition in data set [7] of 87%. Besides, the inhibition result in data set [12] and in data set [13] was “Active” each time.
On to `Nc1cc(F)ccc1NC(=O)c1ccc(NC(=O)Cc2ccccc2)cc1`, for which the IC50 was 2.3 µM on Histone deacetylase 1 [14]; 3.2 µM at Histone deacetylase 2 [15]; 0.18 µM in data set [16]; not below 10 µM with MDA-MB-231 [17]; not below 10 µM with MDA-MB-231 [18]; 0.5 to 1 µM with MDA-MB-231 [19]. In the data set with MDA-MB-231 [20], the IC50 was 0.5 to 1 µM. The inhibition entry in data set [21], in data set [22] and in data set [23] was “Dose-dependent effect” in each case. Also, the Activity result in the data set on MDA-MB-231 [24] is given as “Non-Toxic”.
